Laboratory results as given in the RNAGym collection of RNA variant scans (doi:10.1126/science.aae0568).
Fewer inactive variants are shown than the library holds.

B1: tRNA (parent)
chain: GUUCCGUUGGCGUAAUGGUAACGCGUCUCCCUCCUAAGGAGAAGACUGCGGGUUCGAGUCCCGUACGGAACG

Variants of: B1
Assay: yeast fitness relative to wild type (ratio to wild type); higher = fitter; tRNA-Arg(CCU), competitive growth, 37 C, YPD
Outline: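 Gene amplicons from the start population and from each of six end populations were read by 100-nucleotide paired-end sequencing. Those end populations came from pooled Saccharomyces cerevisiae strains carrying tRNA-Arg(CCU) gene variants at the native locus, competed in YPD at 37°C for 24 hours. Fitness relative to wild type was worked out from changes in genotype frequencies. Genotypes needed ≥ 100 starting reads, and estimates < 0.5 were set to 0.5.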

Row | Variant | yeast fitness
1 | GUUCCGUUGGCGUAAUGGUAACGCGUCUCCCUCCUAACGAGAAGUCUGCGGGUACGAGUCUCGUACGGAACG [G38C A45U U54A C61U] | ≤ 0.5
2 | GUUCCGUUGGCGUAAUGGUAACGCGUCUCCCUCCUAACGUGAAGACUGCGGGUUCGAGUCGCGUACGGAACG [G38C A40U C61G] | ≤ 0.5
3 | GUUCCGUUGGCGUAAUGGUAACGCGUCUCCCUCCUAAAGAGAAGACUGCGGGUUAGAGUCCCGUACGAAACG [G38A C55A G68A] | ≤ 0.5
4 | GUUCCGUUGGCGUAAUGGUAACGCGUCUCCCUCCUAUGGAGAAGACUCCGGGUUCGAGUCCCGUACGGAACG [A37U G48C] | 0.674
5 | GUUCCGUUGGCGUAAUGGUAACGCGUCUCCCUCCUAAAGAGAAGACUGCGGGUUCGAGUCACGUACGGAACG [G38A C61A] | 0.646
6 | GUUCCGUUGGCGUAAUGGUAACGCGUCUCCCUCCUAAAGAGAAGACUGCGGGUUCGAGUUCCGUACGGAACG [G38A C60U] | 0.831
7 | GUUCCGUUGGCGUAAUGGUAACGCGUCUCCCUCCUAAAGAGAAGACUGUGCGUUCGAGUCCCGUACGGAACG [G38A C49U G51C] | ≤ 0.5
8 | GUUCCGUUGGCGUAAUGGUAACGCGUCUCCCUCCUAAAGAGAAGACUGCGGGUUCGAGGCCCGUACGGGACG [G38A U59G A69G] | ≤ 0.5
9 | GUUCCGUUGGCGUAAUGGUAACGCGUCUCCCUCCUAAAGAGAAGACUGCGGGUUCGAGUCCCGUUCGUAACG [G38A A65U G68U] | 0.665
10 | GUUCCGUUGGCGUAAUGGUAACGCGUCUCCCUCCUAUGGAGAAGACUGCGGGGUGGAGUCCAGUACGGAACG [A37U U53G C55G C62A] | 0.744
11 | GUUCCGUUGGCGUAAUGGUAACGCGUCUCCCUCCUAUGGAGAAGACUGCGGGUUCGAGUCCCCUACGGAACG [A37U G63C] | 0.591
12 | GUUCCGUUGGCGUAAUGGUAACGCGUCUCCCUCCUAAAGAGAGGAUUGUGGGUUCGAGUCCCGUACGGAACG [G38A A43G C46U C49U] | 0.611
13 | GUUCCGUUGGCGUAAUGGUAACGCGUCUCCCUCCUAACGAGAAGCCUGCGGGUUCGCGUCCCGUACGGAUCG [G38C A45C A57C A70U] | ≤ 0.5
14 | GUUCCGUUGGCGUAAUGGUAACGCGUCUCCCUCCUAUGGAGAAGACUGCGGAUUCGAGUCCCGUACGGAACG [A37U G52A] | 0.534
15 | GUUCCGUUGGCGUAAUGGUAACGCGUCUCCCUCCUAUGGAGAAGACUGCGGAUCCCGGUCCCGUACGGAACG [A37U G52A U54C G56C A57G] | ≤ 0.5
16 | GUUCCGUUGGCGUAAUGGUAACGCGUCUCCCUCCUAAAGAGAUGACUGCGGGUACGAGUCCCGUACGGAACG [G38A A43U U54A] | ≤ 0.5
17 | GUUCCGUUGGCGUAAUGGUAACGCGUCUCCCUCCUAUGGAGAAGACUGCGGGUUCCAGUCCCGUACGGAACG [A37U G56C] | 0.528
18 | GUUCCGUUGGCGUAAUGGUAACGCGUCUCCCUCCUAAAGAGAAGACUGCGGGUUCGAGUCCUGUACGGCACG [G38A C62U A69C] | 0.717
19 | GUUCCGUUGGCGUAAUGGUAACGCGUCUCCCUCCUAAAGAGAAGACAGCGGGUUGGAGUCUCGUACGGAACG [G38A U47A C55G C61U] | 0.718

Row | Variant | yeast fitness
20 | GUUCCGUUGGCGUAAUGGUAACGCGUCUCCCUCCUAAAGAGAAGACUGCGGGUUCGAGUCCCGUCCGGAACG [G38A A65C] | 0.707
21 | GUUCCGUUGGCGUAAUGGUAACGCGUCUCCCUCCUAACGAGAAGACUGCGGGUUCGAGUCCCGUACGGAGCG [G38C A70G] | 0.756
22 | GUUCCGUUGGCGUAAUGGUAACGCGUCUCCCUCCUAUGGACAAGACUGCGGGUUCGAGUCCCGUACGGAACG [A37U G41C] | 0.68
23 | GUUCCGUUGGCGUAAUGGUAACGCGUCUCCCUCCUAAAGAGAAGACUGCGGGUUCGAGUCACGUUCGGAACG [G38A C61A A65U] | ≤ 0.5
24 | GUUCCGUUGGCGUAAUGGUAACGCGUCUCCCUCCUAAAGCGAAGACUGCGGGCUCGAGUCCCGUACGGAACG [G38A A40C U53C] | 0.538
25 | GUUCCGUUGGCGUAAUGGUAACGCGUCUCCCUCCUAACGAGAAGUCUGCGGGUUCGAGUCCCCUAGGGAACG [G38C A45U G63C C66G] | ≤ 0.5
26 | GUUCCGUUGGCGUAAUGGUAACGCGUCUCCCUCCUAACGAGAAGUCUGCGGGUUCGAGUCCCGUACGGAACG [G38C A45U] | 0.599
27 | GUUCCGUUGGCGUAAUGGUAACGCGUCUCCCUCCUAUGGAGAAGACAGCGGGUUCGAGUCCCGUACGGAACG [A37U U47A] | 0.796
28 | GUUCCGUUGGCGUAAUGGUAACGCGUCUCCCUCCUAUGGAGAAGACCGCGGGUUCGAGUCCCGUACGGAACG [A37U U47C] | 0.667
29 | GUUCCGUUGGCGUAAUGGUAACGCGUCUCCCUCCUAACGAGAAGACUGCGGGUUCGAGUCCCGUACGGUCCG [G38C A69U A70C] | 0.557
30 | GUUCCGUUGGCGUAAUGGUAACGCGUCUCCCUCCUAAAGAGAAGACAGCGGGUUGGAGUCCCGUACGGAACG [G38A U47A C55G] | 0.658
31 | GUUCCGUUGGCGUAAUGGUAACGCGUCUCCCUCCUAUGGAGAAGACAGCGGUUUCGAGUCCCGUACGGAACG [A37U U47A G52U] | ≤ 0.5
32 | GUUCCGUUGGCGUAAUGGUAACGCGUCUCCCUCCUAUGGAGAAAACUGCGGGUUCGCGUCGCGUACGGAACG [A37U G44A A57C C61G] | 0.625
33 | GUUCCGUUGGCGUAAUGGUAACGCGUCUCCCUCCUAUGGAGAAGACUGCAGGUUCGAGUCCCGUACGGUACG [A37U G50A A69U] | 0.805
34 | GUUCCGUUGGCGUAAUGGUAACGCGUCUCCCUCCUAAAGUGAAGACUGCCGGUUCGAGUGCCGUACAGACCG [G38A A40U G50C C60G G67A A70C] | ≤ 0.5
35 | GUUCCGUUGGCGUAAUGGUAACGCGUCUCCCUCCUAAAGAGAAGAAUGCAGGCUCGAGUCCCGUACGGAACG [G38A C46A G50A U53C] | 0.596
36 | GUUCCGUUGGCGUAAUGGUAACGCGUCUCCCUCCUAACGAGGGGACUGCGGGUUCGAGUCCCGUACGGAACG [G38C A42G A43G] | ≤ 0.5
37 | GUUCCGUUGGCGUAAUGGUAACGCGUCUCCCUCCUAAAGAGAGGACUGCGGGUUCGAGUCCCGUACGGAACG [G38A A43G] | 0.607
